Out of some 2,500 compounds screened, about 1,200 (48%) were called active. So high a share suggests a set chosen from earlier hits. Some of the results follow. Values without a mark were called inactive.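 How the source made its calls: active means mean activation above the low control average plus 3 SD, as set in the primary screen (cut at about 12% in these data); inactive means the rest.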

The target of the assay is Troponin I, cardiac muscle (Homo sapiens) + Troponin T, cardiac muscle (Homo sapiens) + Troponin C, slow skeletal and cardiac muscles (Homo sapiens) (UniProt P19429+P45379+P63316). The assay is described as follows: calcium sensitizers of cardiac thin filaments – biochemical, IANBD-TnC fluorescence, triplicate, confirmation (AID 504383).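 Further: 0% = DMSO at 0.472 mM calcium and 100% = DMSO at 2.9 mM calcium.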 Particulars: IANBD-labeled cardiac RTF, Ca2+ sensitivity fluorescence, at 7.2 µM, active compounds read high, tested at EC20 calcium, 0.472 mM. Summed up:
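Assay system: labelled regulated thin filaments / Timing: 15 min at 25 °C / Detection: fluorescence intensity of labelled filaments / Measure: fluorescence gain scaled between EC20 and EC100 calcium controls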
`O=C1NC(=O)C(=Cc2cn(CCOc3ccc4c(c3)OCO4)c3ccccc23)C(=O)N1`: the activation was 12.6% (active).

Turning to `COC(=O)C1=C(c2cccc(OC)c2OC)C[C@@H]2CC[C@H]1N2C(=O)NCCCOC(C)C`, the activation is 5.72%.

Take `N#CC(C#N)=Cc1ccc(C=C(C#N)C#N)cc1`: the activation was 1.09%.

`O=C(CN1CCN(c2ccccc2F)CC1)Nc1cccnc1Cl`: the activation was 27.1% (active).

Take `O=Cc1c(C(=O)O)n(Cc2ccc(Cl)cc2)c2ccccc12`: the activation was 7.27%.

As to `CC1=C[C@@H]2c3cccc4[nH]cc(c34)C[C@H]2N(C)C1`, the activation is 50% (active).

`FC(F)(F)c1ccc2c(c1)nnn2C1CCN(Cc2nnnn2Cc2ccccc2)CC1`: the activation is 4.26%.

For the molecule `COc1ccccc1N1C(=O)NC(=O)/C(=C/c2ccc3c4c(cccc24)CC3)C1=O`, the activation is 2.54%.

For the molecule `O=c1[nH]c(O)c(C=Nc2ccccc2Oc2ccccc2)c(=O)[nH]1`, the activation was 10.2%.

Regarding `COc1ccc(-n2c(O)c(/C=C/C=Nc3ccccc3)c(=O)[nH]c2=O)cc1`, the activation is 5.05%.

In the case of `O=c1[nH]c(=S)n(-c2ccc(Br)cc2)c(O)c1C=Nc1ccc(N2CCOCC2)cc1`, the activation was 6.9%.

For the molecule `Cc1cccc(-n2c(O)c(/C=C/C=Nc3ccccc3)c(=O)[nH]c2=O)c1`, the activation was 414% (active).

Take `CC1=NCCc2c1[nH]c1cc(O)ccc21`: the activation is 5.4%.

With `Cc1ccccc1N1C(=O)NC(=O)/C(=C/c2ccc(N3CCOCC3)o2)C1=O`, the activation is 42.7% (active).

`OC12CCCCC1C(c1ccccc1)NCC2` (configuration not stated): the activation is 7.25%.

Consider `O=C1NC(=O)N(c2ccc3c(c2)OCO3)C(=O)/C1=C\c1ccc(N2CCCCC2)o1`, for which the activation was -1.01%.

`CCCc1cc(=O)oc2cc(OCC(=O)N3CCC(C(=O)O)(c4ccccc4)CC3)ccc12`: the activation is 10.7%.

Take `CN1C[C@H](CO)C=C2c3cccc4[nH]cc(c34)C[C@H]21`: the activation is -3.89%.

Regarding `Cn1c(O)c(/C=C/C=Nc2ccccc2)c(=O)n(C)c1=S`, the activation was 21.7% (active).

On to `NC(=O)c1c(NC(=O)c2ccc(S(=O)(=O)N(CCCl)CCCl)cc2)sc2c1CCCCC2`, for which the activation is 14.1% (active).

With `COCCOC(=O)c1c(N)n(Cc2ccco2)c2nc3ccccc3nc12`, the activation was 8.08%.

Take `O=C1NC(=O)N(c2cccc(Cl)c2)C(=O)/C1=C\c1ccc(Sc2nc3ccccc3[nH]2)o1`: the activation is 11.5%.

Regarding `CN1C(=O)/C(=C/c2ccc(N3CCCCCC3)o2)C(=O)NC1=S`, the activation was 39% (active).

On to `CN1C(=O)C(=Cc2ccc(N3CCCCCC3)o2)C(=O)N(C)C1=S`, for which the activation was 94.7% (active).

Turning to `CCc1ccccc1N1C(=O)/C(=C/c2ccc(N3CCN(C)CC3)o2)C(=O)NC1=S`, the activation was 1030% (active).

As to `Cc1ccc(-n2c(O)c(C=NCC3CCCO3)c(=O)[nH]c2=O)c(C)c1` (configuration not stated), the activation was 7.57%.

Consider `CCOc1ccc(N2C(=O)NC(=O)/C(=C\c3ccc(N4CCCCC4)o3)C2=O)cc1`, for which the activation was 154% (active).

As for `CNS(=O)(=O)c1ccc(N=Cc2c(O)n(-c3ccccc3)c(=O)[nH]c2=O)cc1`, the activation is 37.6% (active).

Take `O=c1[nH]c(=O)n(Cc2ccc(F)cc2)c(O)c1/C=N/Nc1ccccc1`: the activation is 107% (active).

Take `CCCCn1c(O)c(/C=C/C=Nc2ccccc2)c(=O)[nH]c1=O`: the activation was 10%.

Consider `Cc1ccc(/C=C2/Sc3ccc(C(=O)N4CCC5(CC4)OCCO5)cc3NC2=O)cc1`, for which the activation is 106% (active).

As for `Cc1ccccc1N1C(=O)NC(=O)/C(=C\c2cc(Br)c(N3CCOCC3)o2)C1=O`, the activation was 11%.

Turning to `COc1ccc(CC(=O)N2CCN(C)CC2)cc1OC`, the activation is 13.3% (active).

Regarding `COC(=O)C1=C(c2cccc(OC)c2OC)C[C@@H]2CC[C@H]1N2C(=O)NCc1ccco1`, the activation was 13.3% (active).

For the molecule `O=C1NC(=O)C(=Cc2ccc(N3CCOCC3)o2)C(=O)N1`, the activation was 2.33%.

Turning to `Cc1cc(N2CCCC2)ccc1C=C(C#N)C#N`, the activation was 95.7% (active).

As to `Cc1cc(C)c(Cn2c(C(=O)O)c(C=O)c3ccccc32)c(C)c1`, the activation is 10.3%.

As for `CCN(CC)c1ccc(/C=C2\C(=O)NC(=S)N(C)C2=O)o1`, the activation is 25.4% (active).

Regarding `COc1ccc2c3c([nH]c2c1)C(C)=NCC3`, the activation was 9.9%.

As for `CCCCCCC(=O)N/N=C/c1c(O)n(CCc2ccccc2)c(=O)[nH]c1=O`, the activation is -0.94%.

With `CCCCN1C(=O)NC(=O)C2(Cc3ccccc3N3CCOCC32)C1=O` (configuration not stated), the activation is 4.27%.

Regarding `CCN(CC)CCCOC(=O)C(OC(C)C)(c1ccccc1)c1ccccc1`, the activation was 57.9% (active).

Turning to `O=c1[nH]c(=S)n(-c2ccccc2Cl)c(O)c1C=NCCN1CCNCC1`, the activation is 1670% (active).

For `C=CCN1C(=O)/C(=C/c2ccc(N3CCOCC3)o2)C(=O)NC1=S`, the activation is 29.1% (active).

Take `O=C1NC(=O)N(c2ccc3c(c2)OCO3)C(=O)/C1=C/c1ccc(N2CCCC2)o1`: the activation is 3.64%.

With `Cc1cc(Cl)ccc1C(=O)C1CCCN(C2CCSCC2)C1` (configuration not stated), the activation was 2.78%.

As for `C=CCN1C(=O)/C(=C\c2ccc(N3CCOCC3)o2)C(=O)NC1=S`, the activation was 4%.

On to `Cc1ccc(N2C(=O)NC(=O)/C(=C\c3ccoc3)C2=O)cc1`, for which the activation is 4.43%.

As to `COC(=O)C1=C(c2ccc(F)cc2OCc2ccccc2)C[C@@H]2CC[C@H]1N2C(=O)NCc1ccc(OC)c(OC)c1`, the activation is 154% (active).

With `O=c1[nH]c(=O)n(C2CCCCC2)c(O)c1/C=C/C=Nc1ccccc1`, the activation is 12.3% (active).

Turning to `Nc1ccc2ccc3cccc[n+]3c2c1`, the activation was 11.7% (active).

As for `Cn1cc(C=C(C#N)C#N)c2ccccc21`, the activation is 69.5% (active).

Consider `COc1ccc(N2C(=O)NC(=O)/C(=C\c3cn(C)c4ccccc34)C2=O)cc1`, for which the activation was 3.56%.

As for `COc1ccc(N2C(=O)/C(=C/c3ccc(N(C)C)o3)C(=O)NC2=S)cc1`, the activation is 338% (active).

For `N#CC(C#N)=Cc1ccc(-c2ccccc2F)o1`, the activation is 45.7% (active).

With `COCCNC(=O)c1c(N)n(Cc2ccco2)c2nc3ccccc3nc12`, the activation was 16.3% (active).

Turning to `COc1cc(/C=C2/C(=O)NC(=O)N(c3ccc(C)cc3)C2=O)cc(OC)c1OC`, the activation is 6.29%.

As for `CCN(CC)c1ccc(/C=N/c2sc3c(c2C#N)C2CCN3CC2)c(O)c1`, the activation was 7.45%.

As to `CN1CCN(c2ccc(/C=C3\C(=O)NC(=S)N(c4cccc(Br)c4)C3=O)o2)CC1`, the activation was 4.38%.

As to `CCN(CC)c1ccc(N=Cc2c(O)n(Cc3ccco3)c(=O)[nH]c2=O)cc1`, the activation was 5.39%.

In the case of `COc1ccc(OC)c(-n2c(O)c(C=NCCN3CCNCC3)c(=O)[nH]c2=S)c1`, the activation is 27.9% (active).

Turning to `Cc1cccc(N2C(=O)NC(=O)/C(=C\c3ccc4c(c3)CCCN4Cc3ccccc3)C2=O)c1`, the activation was 4.9%.

For `CCCc1cc(=O)oc2cc(OCC(=O)N3C[C@H]4C[C@@H](C3)c3cccc(=O)n3C4)ccc12`, the activation is 113% (active).

On to `CN1C(=O)C(=Cc2ccc(N3CCOCC3)o2)C(=O)N(C)C1=S`, for which the activation is 10.3%.

For the molecule `CCCCC(=O)N/N=C/c1c(O)n(CC)c(=S)n(CC)c1=O`, the activation is 4.35%.

For the molecule `C=CCn1c(O)c(C=NC2CCN(Cc3ccccc3)CC2)c(=O)[nH]c1=O`, the activation is 6.93%.

`CN1/C(=C\C=C2C(=O)NC(=S)NC2=O)C(C)(C)c2ccccc21`: the activation is 10.4%.

On to `CN1C(=O)C(=Cc2sc(=O)n(-c3ccccc3)c2N2CCCCC2)C(=O)N(C)C1=O`, for which the activation was 3.11%.

Regarding `COc1cccc2c1C(=O)c1c(O)c3c(c(O)c1C2=O)CC(O)(C(C)=NO)CC3OC1CC(N)C(O)C(C)O1` (configuration not stated), the activation is 4.26%.

For `Cc1cc(C=C(C#N)C#N)ccc1N1CCCC1`, the activation is 13% (active).

`CN1Cc2c(c(C#N)c(N)n(C)c2=S)CC1(C)C`: the activation was 4.38%.

As for `COc1ccc(CN2C(=O)NC(=O)/C(=C/c3ccoc3)C2=O)cc1`, the activation is 10.9%.

As to `Cc1cc(N(CCCl)CCCl)ccc1C=Cc1ccncn1`, the activation was 17.4% (active).

In the case of `CCOCCCNC(=O)C1c2cc(OC)c(OC)cc2C(=O)N2CCCCC12` (configuration not stated), the activation was 2.74%.

In the case of `Cn1c(O)c(/C=C/C=Nc2ccccc2)c(=O)n(C)c1=O`, the activation is 9.76%.

`CN1C(=O)C(=Cc2ccc(N3CCOCC3)o2)C(=O)N(C)C1=O`: the activation was 50.2% (active).

As to `CCC(CO)NC(=O)C1C=C2c3cccc4[nH]cc(c34)CC2N(C)C1` (configuration not stated), the activation is 9.84%.

As for `O=c1[nH]c(=O)n(-c2ccccc2)c(O)c1/C=C/C=Nc1ccccc1`, the activation was 8.9%.

For `CCN(CC)c1ccc(/C=C2\C(=O)NC(=S)N(c3ccc(OC)cc3OC)C2=O)o1`, the activation is 8.36%.

For `Cc1cccc(N2C(=O)/C(=C/c3ccc(N4CCN(C)CC4)o3)C(=O)NC2=S)c1C`, the activation is 16.4% (active).

As for `CCN(CC)c1ccc(C=C2C(=O)N(C)C(=S)N(C)C2=O)o1`, the activation is 8.61%.

Regarding `O=C1NC(=O)N(Cc2ccccc2)C(=O)/C1=C\N1CCCc2ccccc21`, the activation was 3.9%.

With `CN1C(=O)/C(=C\c2ccc(N3CCCCC3)o2)C(=O)NC1=S`, the activation is 8.33%.

For the molecule `Nc1c(C(=O)NCC2CCCO2)c2nc3ccccc3nc2n1Cc1ccco1` (configuration not stated), the activation is 1930% (active).

With `C/C(=N\N1CCCCC1c1cccnc1)c1c(O)n(C2CCCCC2)c(=S)[nH]c1=O` (configuration not stated), the activation is 68.2% (active).

Take `CCn1c(O)c(C=Nc2ccc(N3CCOCC3)cc2)c(=O)n(CC)c1=S`: the activation was 88.4% (active).

For the molecule `CN1CCc2cc3c(c4c2C1Cc1ccccc1-4)OCO3` (configuration not stated), the activation is 13.5% (active).

Regarding `O=c1[nH]c(O)c(/C=C2\C=Nc3ccc(OCc4ccccc4)cc32)c(=O)[nH]1`, the activation was 8.62%.

`CCCCn1c(O)c(C(=O)/C=C/c2c[nH]c3ccccc23)c(=O)[nH]c1=O`: the activation was 14.8% (active).

`CCN1C(=O)C(=Cc2ccc(N3CCOCC3)o2)C(=O)N(CC)C1=S`: the activation was 7.34%.

In the case of `CCN(CC)c1ccc(/C=C/[N+](=O)[O-])cc1`, the activation is 19.8% (active).

`Cc1ccc(-n2c(O)c(/C=C/C=Nc3ccccc3)c(=O)[nH]c2=O)cc1`: the activation was 26.4% (active).

The record behind these values is PubChem BioAssay AID504383 (The Scripps Research Institute Molecular Screening Center, 2011).
